According to ChEMBL document CHEMBL3045504, “Activity of 1,4-benzoquinones against formosan subterranean termites (Coptotermes formosanus)” (2008):

Experiments:
Assay type in all cases: functional
Coptotermes formosanus [1] = assay: Termiticidal activity against Coptotermes formosanus placed on 0.05 % wt/wt compound treated filter paper assessed as termite mortality measured 11 days post compound exposure
Outline: (§1)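 Treated filter paper disks moistened with 100 µL water; 20 C. formosanus workers (third instar or greater) plus 1 soldier per dish from field colonies kept on spruce, ca. 100% RH, 26.6 °C. Daily mortality scored for 3 weeks; cumulative percent mortality from four replicates, each a different colony; water-only controls; ANOVA, protected Fisher LSD (P < 0.05) after arcsine square-root transform.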

Coptotermes formosanus [2] = assay: Termiticidal activity against Coptotermes formosanus placed on 0.1 % wt/wt compound treated filter paper assessed as termite mortality measured 13 days post compound exposure; outline: as §1
Coptotermes formosanus [3] = assay: Termiticidal activity against Coptotermes formosanus placed on 0.01 % wt/wt compound treated filter paper assessed as termite mortality measured 11 days post compound exposure; outline: as §1
Coptotermes formosanus [4] = assay: Termiticidal activity against Coptotermes formosanus placed on 0.1 % wt/wt compound treated filter paper assessed as termite mortality measured 11 days post compound exposure; outline: as §1
Coptotermes formosanus [5] = assay: Termiticidal activity against Coptotermes formosanus placed on 0.05 % wt/wt compound treated filter paper assessed as termite mortality measured 6 days post compound exposure; outline: as §1
Coptotermes formosanus [6] = assay: Termiticidal activity against Coptotermes formosanus placed on 0.001 % wt/wt compound treated filter paper assessed as termite mortality measured 17 days post compound exposure; outline: as §1
Coptotermes formosanus [7] = assay: Termiticidal activity against Coptotermes formosanus placed on 0.1 % wt/wt compound treated filter paper assessed as termite mortality measured 21 days post compound exposure; outline: as §1
Coptotermes formosanus [8] = assay: Termiticidal activity against Coptotermes formosanus placed on 0.05 % wt/wt compound treated filter paper assessed as termite mortality measured 21 days post compound exposure; outline: as §1
Coptotermes formosanus [9] = assay: Termiticidal activity against Coptotermes formosanus placed on 0.001 % wt/wt compound treated filter paper assessed as termite mortality measured 21 days post compound exposure; outline: as §1
Coptotermes formosanus [10] = assay: Termiticidal activity against Coptotermes formosanus placed on 0.1 % wt/wt compound treated filter paper assessed as termite mortality measured 6 days post compound exposure; outline: as §1
Coptotermes formosanus [11] = assay: Antifeedant activity against Coptotermes formosanus placed on 1 % wt/wt compound treated filter paper assessed as filter paper consumption measured 21 days post compound exposure (reference value: 85 +/- 15.1 mg)
Coptotermes formosanus [12] = assay: Termiticidal activity against Coptotermes formosanus placed on 0.1 % wt/wt compound treated filter paper assessed as termite mortality measured 17 days post compound exposure; outline: as §1
Coptotermes formosanus [13] = assay: Termiticidal activity against Coptotermes formosanus placed on 0.05 % wt/wt compound treated filter paper assessed as termite mortality measured 9 days post compound exposure; outline: as §1
Coptotermes formosanus [14] = assay: Termiticidal activity against Coptotermes formosanus placed on 0.5 % wt/wt compound treated filter paper assessed as termite mortality measured 9 days post compound exposure; outline: as §1
Coptotermes formosanus [15] = assay: Antifeedant activity against Coptotermes formosanus placed on 0.05 % wt/wt compound treated filter paper assessed as filter paper consumption measured 21 days post compound exposure
Coptotermes formosanus [16] = assay: Termiticidal activity against Coptotermes formosanus placed on 0.001 % wt/wt compound treated filter paper assessed as termite mortality measured 9 days post compound exposure; outline: as §1
Coptotermes formosanus [17] = assay: Termiticidal activity against Coptotermes formosanus placed on 0.01 % wt/wt compound treated filter paper assessed as termite mortality measured 6 days post compound exposure; outline: as §1
Coptotermes formosanus [18] = assay: Termiticidal activity against Coptotermes formosanus placed on 0.5 % wt/wt compound treated filter paper assessed as termite mortality measured 6 days post compound exposure; outline: as §1
Coptotermes formosanus [19] = assay: Antifeedant activity against Coptotermes formosanus placed on 0.5 % wt/wt compound treated filter paper assessed as filter paper consumption measured 21 days post compound exposure (reference value: 54.4 +/- 20.7 mg)
Coptotermes formosanus [20] = assay: Termiticidal activity against Coptotermes formosanus placed on 0.05 % wt/wt compound treated filter paper assessed as termite mortality measured 17 days post compound exposure; outline: as §1
Coptotermes formosanus [21] = assay: Termiticidal activity against Coptotermes formosanus placed on 0.5 % wt/wt compound treated filter paper assessed as termite mortality measured 21 days post compound exposure; outline: as §1
Coptotermes formosanus [22] = assay: Termiticidal activity against Coptotermes formosanus placed on 1 % wt/wt compound treated filter paper assessed as termite mortality measured 21 days post compound exposure
Coptotermes formosanus [23] = assay: Termiticidal activity against Coptotermes formosanus placed on 0.001 % wt/wt compound treated filter paper assessed as termite mortality measured 11 days post compound exposure; outline: as §1
Coptotermes formosanus [24] = assay: Antifeedant activity against Coptotermes formosanus placed on 0.01 % wt/wt compound treated filter paper assessed as filter paper consumption measured 21 days post compound exposure
Coptotermes formosanus [25] = assay: Termiticidal activity against Coptotermes formosanus placed on 0.01 % wt/wt compound treated filter paper assessed as termite mortality measured 9 days post compound exposure; outline: as §1
Coptotermes formosanus [26] = assay: Termiticidal activity against Coptotermes formosanus placed on 0.05 % wt/wt compound treated filter paper assessed as termite mortality measured 13 days post compound exposure; outline: as §1
Coptotermes formosanus [27] = assay: Termiticidal activity against Coptotermes formosanus placed on 0.001 % wt/wt compound treated filter paper assessed as termite mortality measured 6 days post compound exposure; outline: as §1
Coptotermes formosanus [28] = assay: Termiticidal activity against Coptotermes formosanus placed on 0.5 % wt/wt compound treated filter paper assessed as termite mortality measured 11 days post compound exposure; outline: as §1
Coptotermes formosanus [29] = assay: Termiticidal activity against Coptotermes formosanus placed on 0.1 % wt/wt compound treated filter paper assessed as termite mortality measured 9 days post compound exposure; outline: as §1
Coptotermes formosanus [30] = assay: Termiticidal activity against Coptotermes formosanus placed on 0.01 % wt/wt compound treated filter paper assessed as termite mortality measured 21 days post compound exposure; outline: as §1
Coptotermes formosanus [31] = assay: Termiticidal activity against Coptotermes formosanus placed on 0.5 % wt/wt compound treated filter paper assessed as termite mortality measured 17 days post compound exposure; outline: as §1
Coptotermes formosanus [32] = assay: Antifeedant activity against Coptotermes formosanus placed on 0.1 % wt/wt compound treated filter paper assessed as filter paper consumption measured 21 days post compound exposure (reference value: 54.4 +/- 20.7 mg)
Coptotermes formosanus [33] = assay: Antifeedant activity against Coptotermes formosanus placed on 0.001 % wt/wt compound treated filter paper assessed as filter paper consumption measured 21 days post compound exposure
Coptotermes formosanus [34] = assay: Termiticidal activity against Coptotermes formosanus placed on 1 % wt/wt compound treated filter paper assessed as termite mortality measured 11 days post compound exposure
Coptotermes formosanus [35] = assay: Termiticidal activity against Coptotermes formosanus placed on 0.01 % wt/wt compound treated filter paper assessed as termite mortality measured 13 days post compound exposure; outline: as §1
Coptotermes formosanus [36] = assay: Termiticidal activity against Coptotermes formosanus placed on 0.01 % wt/wt compound treated filter paper assessed as termite mortality measured 17 days post compound exposure; outline: as §1
Coptotermes formosanus [37] = assay: Termiticidal activity against Coptotermes formosanus placed on 0.5 % wt/wt compound treated filter paper assessed as termite mortality measured 13 days post compound exposure; outline: as §1
Coptotermes formosanus [38] = assay: Termiticidal activity against Coptotermes formosanus placed on 0.001 % wt/wt compound treated filter paper assessed as termite mortality measured 13 days post compound exposure; outline: as §1
Coptotermes formosanus [39] = assay: Termiticidal activity against Coptotermes formosanus placed on 1 % wt/wt compound treated filter paper assessed as termite mortality measured 3 days post compound exposure

Question: For `CC1=CC(=O)C(C(C)C)=CC1=O` [THYMOQUINONE], which mortality (Coptotermes formosanus [1]) is on record?
Answer: Its mortality is 0%.

Question: And the mortality (Coptotermes formosanus [2])?
Answer: The mortality was 6.7%.

Question: And the mortality (Coptotermes formosanus [3])?
Answer: The mortality was 3.3%.

Question: And the mortality (Coptotermes formosanus [4])?
Answer: Its mortality is 1.7%.

Question: What about the mortality (Coptotermes formosanus [5]) of the same compound?
Answer: The mortality was 0%.

Question: What about the mortality (Coptotermes formosanus [6]) of the same compound?
Answer: The mortality was 5%.

Question: What about the mortality (Coptotermes formosanus [7]) of the same compound?
Answer: The mortality was 8.3%.

Question: And the mortality (Coptotermes formosanus [8])?
Answer: The mortality was 8.3%.

Question: What about the mortality (Coptotermes formosanus [9]) of the same compound?
Answer: Its mortality is 5%.

Question: And the mortality (Coptotermes formosanus [10])?
Answer: Its mortality is 0%.

Question: And the Activity (Coptotermes formosanus [11])?
Answer: Its Activity is 0 mg.

Question: What about the mortality (Coptotermes formosanus [12]) of the same compound?
Answer: The mortality was 8.3%.

Question: What about the mortality (Coptotermes formosanus [13]) of the same compound?
Answer: The mortality was 0%.

Question: What about the mortality (Coptotermes formosanus [14]) of the same compound?
Answer: The mortality was 6.7%.

Question: What about the Activity (Coptotermes formosanus [15]) of the same compound?
Answer: The Activity was 74 mg.

Question: What about the mortality (Coptotermes formosanus [16]) of the same compound?
Answer: The mortality was 1.7%.

Question: And the mortality (Coptotermes formosanus [17])?
Answer: Its mortality is 0%.

Question: And the mortality (Coptotermes formosanus [18])?
Answer: The mortality was 1.7%.

Question: What about the Activity (Coptotermes formosanus [19]) of the same compound?
Answer: The Activity was 93.1 mg.

Question: What about the mortality (Coptotermes formosanus [20]) of the same compound?
Answer: Its mortality is 6.7%.

Question: What about the mortality (Coptotermes formosanus [21]) of the same compound?
Answer: The mortality was 18.3%.

Question: And the mortality (Coptotermes formosanus [22])?
Answer: Its mortality is 100%.

Question: What about the mortality (Coptotermes formosanus [23]) of the same compound?
Answer: Its mortality is 1.7%.

Question: What about the Activity (Coptotermes formosanus [24]) of the same compound?
Answer: Its Activity is 75.4 mg.

Question: And the mortality (Coptotermes formosanus [25])?
Answer: Its mortality is 3.3%.

Question: What about the mortality (Coptotermes formosanus [26]) of the same compound?
Answer: Its mortality is 6.7%.

Question: And the mortality (Coptotermes formosanus [27])?
Answer: Its mortality is 0%.

Question: And the mortality (Coptotermes formosanus [28])?
Answer: Its mortality is 6.7%.

Question: What about the mortality (Coptotermes formosanus [29]) of the same compound?
Answer: The mortality was 1.7%.

Question: What about the mortality (Coptotermes formosanus [30]) of the same compound?
Answer: The mortality was 11.7%.

Question: What about the mortality (Coptotermes formosanus [31]) of the same compound?
Answer: Its mortality is 11.7%.

Question: What about the Activity (Coptotermes formosanus [32]) of the same compound?
Answer: The Activity was 83.5 mg.

Question: And the Activity (Coptotermes formosanus [33])?
Answer: Its Activity is 80.6 mg.

Question: What about the mortality (Coptotermes formosanus [34]) of the same compound?
Answer: The mortality was 100%.

Question: And the mortality (Coptotermes formosanus [35])?
Answer: The mortality was 5%.

Question: And the mortality (Coptotermes formosanus [36])?
Answer: Its mortality is 5%.

Question: And the mortality (Coptotermes formosanus [37])?
Answer: Its mortality is 10%.

Question: And the mortality (Coptotermes formosanus [38])?
Answer: Its mortality is 1.7%.

Question: What about the mortality (Coptotermes formosanus [39]) of the same compound?
Answer: The mortality was 100%.
